RGS16-Gao – modulates binding between human RGS16 and Galphao; AID 1441; bead-based flow cytometry RGS16-Galphao binding, fluorescence; actives lie on both sides; binding response (% of control), % at 10 µM; O15492+P09471; 0.38% of 220,000 active;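 further: Galphao activated by GDP with aluminum fluoride before binding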
ABCB1 inh – human ABCB1 inhibition, ABCG2 as counter-screen; AID 1326; 0.067% of 190,000 active; CCRF-Adr cells, JC-1 efflux, flow cytometry; inhibition, % at 6.6 µM; in the data active means inhibition above about 40%;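 further: higher value means more JC-1 retained so stronger ABCB1 efflux block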
Target sequence (P08183 whole entry, looked up): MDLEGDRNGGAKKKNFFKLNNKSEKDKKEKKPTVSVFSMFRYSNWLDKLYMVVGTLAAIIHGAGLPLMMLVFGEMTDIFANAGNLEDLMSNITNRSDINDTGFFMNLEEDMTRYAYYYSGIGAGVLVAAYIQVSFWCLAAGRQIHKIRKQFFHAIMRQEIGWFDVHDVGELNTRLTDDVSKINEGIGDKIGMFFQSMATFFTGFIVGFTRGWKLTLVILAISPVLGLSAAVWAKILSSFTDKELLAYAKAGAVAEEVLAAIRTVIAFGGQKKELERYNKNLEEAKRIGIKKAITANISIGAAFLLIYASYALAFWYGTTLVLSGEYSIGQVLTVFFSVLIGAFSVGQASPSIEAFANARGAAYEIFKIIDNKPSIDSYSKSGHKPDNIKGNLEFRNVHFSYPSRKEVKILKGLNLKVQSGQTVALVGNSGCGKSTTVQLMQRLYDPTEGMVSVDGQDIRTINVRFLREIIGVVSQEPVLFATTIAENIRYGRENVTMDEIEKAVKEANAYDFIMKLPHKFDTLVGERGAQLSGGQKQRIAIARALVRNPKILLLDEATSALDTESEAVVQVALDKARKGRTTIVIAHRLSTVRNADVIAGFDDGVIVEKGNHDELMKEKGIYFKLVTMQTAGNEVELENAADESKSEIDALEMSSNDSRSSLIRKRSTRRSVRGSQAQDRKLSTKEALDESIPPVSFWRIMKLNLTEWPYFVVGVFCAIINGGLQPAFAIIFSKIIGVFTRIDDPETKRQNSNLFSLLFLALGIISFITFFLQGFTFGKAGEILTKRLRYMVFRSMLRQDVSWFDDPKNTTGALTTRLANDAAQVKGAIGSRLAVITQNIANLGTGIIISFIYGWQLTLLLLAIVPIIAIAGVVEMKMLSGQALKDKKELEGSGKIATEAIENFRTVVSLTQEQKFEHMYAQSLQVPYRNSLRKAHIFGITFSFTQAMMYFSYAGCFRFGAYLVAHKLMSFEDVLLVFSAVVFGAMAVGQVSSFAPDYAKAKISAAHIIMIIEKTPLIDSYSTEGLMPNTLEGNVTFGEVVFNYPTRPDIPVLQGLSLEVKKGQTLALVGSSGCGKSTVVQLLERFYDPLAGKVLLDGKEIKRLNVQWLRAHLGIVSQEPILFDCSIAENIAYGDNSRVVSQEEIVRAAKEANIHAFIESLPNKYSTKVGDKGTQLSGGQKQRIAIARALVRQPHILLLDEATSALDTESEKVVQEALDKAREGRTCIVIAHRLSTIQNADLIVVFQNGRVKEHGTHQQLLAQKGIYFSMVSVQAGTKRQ
RGS4-Gao reg – modulates binding of RGS4 to human Galphao; Multiplexed bead flow cytometry; actives lie on both sides; AID 1415; binding response (% of control), % at 10 µM; 0.33% of 220,000 active; P09471; in the data active means binding response below about 49% or above about 150%; inactive means in between;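 further: fluorescent Galphao activated with aluminum fluoride binding bead-coupled RGS4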
RGS8-Gao reg – human RGS8-Galphao interaction regulation. P09471. multiplexed bead flow cytometry, RGS8-Galphao binding; actives lie on both sides. response (percent of control binding), % at 10 µM. 0.34% of 220,000 active. AID 1423; in the data active means response below about 60% or above about 140%; inactive means in between;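 further: Galphao activated as the GDP aluminium fluoride complex binding bead-coupled RGS8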
ABCG2 block – inhibitors of human ABCG2 transporter, ABCB1 counter-screen | Q9UNQ0 | IgMXP3 cells, JC-1 efflux, flow cytometry | inhibition, % at 6.6 µM | 0.1% of 190,000 active;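 active means inhibition above 80%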
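Test system: ABCG2 IgMXP3 and barcoded ABCB1 CCRF-Adr cell mix; Schedule: cells with compound and JC-1, 10 min at 25 °C, rotating, no wash; Technique: flow cytometry of retained JC-1 fluorescence; Measure: % inhibition of efflux relative to nicardipine and DMSO; Controls: nicardipine high and DMSO low controls.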
RGS7-Gao reg – modulates binding of RGS7 to human Galphao; P09471; Multiplexed bead flow cytometry; actives lie on both sides; binding response (% of control), % at 10 µM; 0.35% of 220,000 active; AID 1439; in the data active means binding response below about 49% or above about 150%; inconclusive means no clear call, values can overlap the other calls; inactive means in between;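 further: fluorescent Galphao held in activated GDP-AlF4 state binding bead-coupled RGS7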
RGS-Gao – regulators of human RGS4-Galphao interaction. shares compounds with RGS16-Gao. multiplexed bead flow cytometry, RGS–Galpha-o binding. RGS4–Galpha-o binding response, % at 10 µM. 99% of 1,600 active;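 further: fluorescently labeled Galpha-o bound to GDP with aluminium fluoride binding biotinylated RGS beads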
Avidin counter – biotin-avidin bead binding disruption counter-screen. shares compounds with RGS16-Gao. 1,700 tested, under 10 active. streptavidin beads, fluorescein-biotin binding, flow cytometry. inhibition, % at 10 µM;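 active means inhibition above 50%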;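 further: median green fluorescence of gated singlet beads compared with DMSO control wells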
RGS8-Gao confirm – RGS8-Galphao interaction regulation, single point confirmation | shares compounds with RGS16-Gao | 3% of 1,700 active | bead-based flow cytometry RGS8-Galphao binding, fluorescence; actives lie on both sides | binding response (% of control), % at 10 µM; in the data active means binding response below about 72% or above about 130%; inactive means in between;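 further: Galphao activated as GDP AlF4 complex before binding bead RGS8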
RGS7-Gao single – RGS7-Galphao interaction regulation, single point confirmation | bead-based flow cytometry RGS7-Galphao binding; actives lie on both sides | shares compounds with RGS16-Gao | AID 1837 | 7.8% of 1,700 active | response (percent of control binding), % at 10 µM; in the data active means response below about 75% or above about 130%; inactive means in between;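 further: fluorescent Galphao activated with GDP and aluminum fluoride binding bead-coupled RGS7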
RGS16-Gao single – confirmation of regulators of human RGS16-Galphao interaction; response (% of control binding), % at 10 µM; AID 1838; bead-based flow cytometry, RGS16-Galphao binding; actives lie on both sides; 4% of 1,700 active; shares compounds with RGS16-Gao; in the data active means response below about 74% or above about 130%; inactive means in between;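 further: Galphao activated as the GDP aluminium fluoride complex binding bead-coupled RGS16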
RGS4-Gao confirm – RGS4-Galphao interaction regulation, single point confirmation; shares compounds with RGS16-Gao; RGS4-Galphao binding, multiplexed bead flow cytometry; actives lie on both sides; binding response (% of control), % at 10 µM; 4% of 1,700 active; AID 1840; in the data active means binding response below about 74% or above about 130%; inactive means in between
RGS19-Gao conf – RGS19-Galphao interaction regulation, single point confirmation; shares compounds with RGS16-Gao; bead-based flow cytometry RGS19-Galphao binding; actives lie on both sides; response (percent of control binding), % at 10 µM; 5% of 1,700 active; AID 1841; in the data active means response below about 50% or above about 160%; inactive means in between
A number is an active result; - = inactive; ? = inconclusive; . = no result shown; [ ] = remark or other dose. A selection: hits, their analogues and other compounds. The true share with any hit is near 0.83%. Unless noted, how the calls were made is not given here.

SMILES | RGS16-Gao | ABCB1 inh | RGS4-Gao reg | RGS8-Gao reg | ABCG2 block | RGS7-Gao reg | RGS-Gao | Avidin counter | RGS8-Gao confirm | RGS7-Gao single | RGS16-Gao single | RGS4-Gao confirm | RGS19-Gao conf
COc1ccc(C(=O)Nc2ccc(N3CCN(Cc4ccccc4)CC3)cc2)cc1 | - | - | - | - | - | - | . | . | . | . | . | . | .
Cc1cccc(-c2n[nH]c(=S)n2/N=C/c2ccc(C)o2)c1 | - | - | - | - | - | - | . | . | . | . | . | . | .
CC(C)CC(NC(=O)C(NC(=O)C(Cc1ccc(OCc2ccccc2)cc1)NC(=O)OC(C)(C)C)C(C)C)C(N)=O (stereo not given) | 183[activator] | - | - | - | - | - | 104 | - | - | - | - | - | -
CCCCN(C)C(=O)C1CCN(CCCc2ccccc2)CC1 | - | - | - | - | - | 169.8[activator] | 120.9 | . | . | . | . | . | .
Cc1ccc(S(=O)(=O)N2CCCCC2)cc1NC(=O)CSc1nccn1C | - | - | - | - | - | - | . | . | . | . | . | . | .
CC1(C)CC(NC(=O)c2ccccc2C(=O)NC2CC(C)(C)NC(C)(C)C2)CC(C)(C)N1 | - | - | - | - | - | - | . | . | . | . | . | . | .
O=C(CC1SC(=Nc2ccc(OC(F)F)cc2)N(CCC2=CCCCC2)C1=O)Nc1ccccc1F (stereo not given) | 25 | - | - | - | - | - | 89 | - | - | - | - | - | -
COc1ccc(NC(C)=O)cc1NC(=O)CN1CCN(C(=O)c2ccco2)CC1 | - | - | - | 153.5[activator] | - | - | 130.1 | - | - | - | - | - | -
CCN1C(=O)/C(=C/N2CCc3ccccc3C2)SC1=S | . | . | . | . | . | . | . | - | - | - | - | - | -
O=C(O)CCCC(=O)Nc1cccc2cccnc12 | - | - | - | - | - | 150.8[activator] | 107.3 | - | - | - | - | - | -
Cc1cc2cc(CCNC(=O)c3ccc(C)c([N+](=O)[O-])c3)c(=O)[nH]c2cc1C | - | - | 3.7 | 16.5 | - | 7.7 | . | - | - | - | - | - | -
Cc1ccc(CN2CCN(Cc3cnc(C)s3)CC2CCO)cc1 (stereo not given) | - | - | - | - | - | - | . | . | . | . | . | . | .
CN1C(=O)C(O)(CC(=O)/C=C/c2ccco2)c2cc(Br)ccc21 (stereo not given) | - | - | - | - | - | - | . | . | . | . | . | . | .
COc1cccc(C(C(=O)NC2CCCCC2)N(C(=O)Cc2cccs2)c2ccc(-n3cnnn3)c(OC)c2)c1 (stereo not given) | - | - | - | - | - | - | . | . | . | . | . | . | .
CNc1ncnc2sc(-c3ccccc3)cc12 | 13.5 | - | 24.4 | 15.8 | - | 11.2 | . | - | - | - | - | - | -
Cc1ccc(C(=O)C2Oc3ccccc3C3CC(c4ccc(C)cc4)=NN23)cc1 (stereo not given) | - | - | - | 57 | - | - | 79 | - | - | - | - | - | -
COc1ccc(Nc2ccc(S(=O)(=O)N3CCCCC3)cc2[N+](=O)[O-])cc1OC | - | - | - | - | - | - | . | . | . | . | . | . | .
COc1cc(CC(=O)OCC(=O)Nc2ccc(Cl)c(S(=O)(=O)N(C)C)c2)cc(OC)c1OC | - | . | - | - | . | ? | . | . | . | . | . | . | .

Source: PubChem
